In ChEMBL document CHEMBL4715754, “Slowing down fat digestion and absorption by an oxadiazolone inhibitor targeting selectively gastric lipolysis” (2016):

What was measured:
[1] = biological target: T1, Pancreatic triacylglycerol lipase (Sus scrofa) (UniProt P00591); details: dose 4.9 mg/ml, time 30-90 min
T1 sequence (whole entry): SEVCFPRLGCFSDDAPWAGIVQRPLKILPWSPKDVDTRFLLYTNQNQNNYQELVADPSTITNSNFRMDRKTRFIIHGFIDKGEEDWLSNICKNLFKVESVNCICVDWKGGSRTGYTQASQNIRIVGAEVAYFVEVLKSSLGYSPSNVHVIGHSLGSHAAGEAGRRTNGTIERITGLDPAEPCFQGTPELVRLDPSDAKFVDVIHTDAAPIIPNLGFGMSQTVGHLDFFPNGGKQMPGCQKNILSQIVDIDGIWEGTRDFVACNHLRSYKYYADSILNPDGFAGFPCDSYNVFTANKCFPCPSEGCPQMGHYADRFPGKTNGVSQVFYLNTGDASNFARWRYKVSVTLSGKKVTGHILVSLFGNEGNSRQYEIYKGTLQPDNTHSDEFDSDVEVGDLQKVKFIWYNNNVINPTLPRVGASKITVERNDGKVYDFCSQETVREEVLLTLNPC

Rattus norvegicus [2] = experiment: Inhibition of lipolysis in mesenteric lymph duct-cannulated Wistar rat model assessed as decrease in intestinal lipid absorption at 5.3 mg/kg supplemented with olive oil emulsion and measured after 24 hrs relative to control; type: functional; design: scale not given: the % may be the effect or the level left
Summary of the method: (§1)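 Male Wistar rats (8 weeks, 300-350 g), fat-free diet 24 h, mesenteric lymph duct cannulated under ketamine/xylazine. Given 0.8 mL olive oil emulsion (530 mg fatty acids) premixed with inhibitor at 5.3 mg/kg by mouth, then 0.5 mL water. Lymph collected over 24 h; total fatty acids by GC-FID of methyl esters. 7 rats per group; one-way ANOVA with Fisher's test.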

[3] = biological target: T2, Gastric triacylglycerol lipase (Canis lupus familiaris) (UniProt P80035); experiment: Inhibition of recombinant dog gastric lipase assessed as lipolysis level at 4.9 mg/ml under gastric phase at pH 5.5 using liquid test meal measured up to 30 mins (reference value: 22.3 +/- 1.4 %); design: scale not given: the % may be the effect or the level left; details: time min <=30
T2 sequence (whole entry): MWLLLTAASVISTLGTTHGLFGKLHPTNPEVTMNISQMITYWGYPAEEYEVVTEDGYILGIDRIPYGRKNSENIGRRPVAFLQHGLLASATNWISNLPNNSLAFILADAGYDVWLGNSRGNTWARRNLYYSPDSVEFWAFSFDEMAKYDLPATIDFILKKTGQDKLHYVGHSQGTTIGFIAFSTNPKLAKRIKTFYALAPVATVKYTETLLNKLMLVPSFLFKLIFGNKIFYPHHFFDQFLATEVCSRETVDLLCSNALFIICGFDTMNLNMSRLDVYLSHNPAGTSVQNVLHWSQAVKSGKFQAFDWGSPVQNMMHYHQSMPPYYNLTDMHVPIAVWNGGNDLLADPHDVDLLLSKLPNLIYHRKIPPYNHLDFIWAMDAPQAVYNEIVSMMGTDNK
Summary of the method: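 In vitro two-phase digestion at 37 °C, 1,000 rpm: 15 mL liquid or solid test meal (506 mg TAG) was premixed with 7.262 µmol inhibitor in DMSO (DMSO-only control). Gastric phase: DGL 17 µg/mL final, pH 5.5. Duodenal phase from 30 min: pancreatic extract plus bovine bile added (PPL 250 µg/mL, bile salts 4.0 mM), pH 6.25. Lipids in samples were quantified by TLC-FID; LL% is (MAG+FFA) relative to 3×initial TAG; n = 3.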

Rattus norvegicus [4] = experiment: Inhibition of lipolysis in mesenteric lymph duct-cannulated Wistar rat model assessed as Tmax for maximum fatty acid concentration at 5.3 mg/kg supplemented with olive oil emulsion and measured after 24 hrs (reference value: 6 hrs); type: functional, organism-based
Summary of the method: as §1

[5] = biological target: T2, Gastric triacylglycerol lipase (Canis lupus familiaris); experiment: Inhibition of recombinant dog gastric lipase assessed as residual activity by measuring half-inactivation time at 20:1 molar excess compound concentration preincubated for 1 hr at 25 degreeC
Summary of the method: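 Enzyme pre-incubated with inhibitor (DMSO stock) at fixed molar excess for 1 h at 25 °C without substrate: hCEH x_I=4 (1 mM NaTDC assay), RLL and DGL x_I=20 with 4 mM NaTDC, GPLRP2 x_I=2 with 2 mM NaTDC. Residual activity sampled at intervals by pH-stat on tributyrin emulsion at 37 °C; t1/2 taken at 50% residual activity. DMSO-only controls; at least triplicate.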

[6] = biological target: T2, Gastric triacylglycerol lipase (Canis lupus familiaris); experiment: Inhibition of recombinant dog gastric lipase preincubated for 1 hr at 25 degreeC
[7] = biological target: T2, Gastric triacylglycerol lipase (Canis lupus familiaris); experiment: Inhibition of recombinant dog gastric lipase at 4.1 mg/ml under gastric phase at pH 5.5 using solid test meal measured up to 30 mins relative to control; details: time min <=30
Summary of the method: (§2)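 Gastric phase: 15 mL liquid or solid test meal (506 mg TAG) premixed with 734 µL of 4.1 mg/mL DMSO stock (2.94 mg, 7.262 µmol), then DGL to 17 µg/mL final, pH 5.5, 37 °C, stirred. Samples at 1, 15, 29 min; residual DGL activity by pH-stat; lipolysis level from TLC-FID of lipid extracts. DMSO-only controls; n = 3.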

[8] = biological target: T1, Pancreatic triacylglycerol lipase (Sus scrofa); experiment: Inhibition of porcine pancreatic lipase assessed as lipolysis level at 4.1 mg/ml under duodenal phase at pH 6.5 using liquid test meal measured at 90 mins (reference value: 63.6 +/- 2.6 %); design: scale not given: the % may be the effect or the level left
[9] = biological target: T2, Gastric triacylglycerol lipase (Canis lupus familiaris); experiment: Inhibition of recombinant dog gastric lipase assessed as lipolysis level at 4.1 mg/ml under gastric phase at pH 5.5 using solid test meal measured up to 30 mins (reference value: 13 +/- 1.2 %); design: scale not given: the % may be the effect or the level left; details: time min <=30
Summary of the method: as §2

[10] = biological target: T1, Pancreatic triacylglycerol lipase (Sus scrofa); experiment: Inhibition of porcine pancreatic lipase assessed as residual activity at 4.1 mg/ml under duodenal phase at pH 6.5 using solid test meal measured after 30 to 90 mins relative to control; details: time 30-90 min
[11] = biological target: T1, Pancreatic triacylglycerol lipase (Sus scrofa); experiment: Inhibition of porcine pancreatic lipase at 4.1 mg/ml under duodenal phase at pH 6.5 using liquid test meal measured after 30 to 90 mins relative to control; details: time 30-90 min
[12] = biological target: T2, Gastric triacylglycerol lipase (Canis lupus familiaris); experiment: Inhibition of recombinant dog gastric lipase assessed as residual activity at 4.1 mg/ml under gastric phase at pH 5.5 using solid test meal measured up to 30 mins relative to control; details: time min <=30
Summary of the method: as §2

[13] = biological target: T2, Gastric triacylglycerol lipase (Canis lupus familiaris); experiment: Inhibition of recombinant dog gastric lipase at 4.1 mg/ml under gastric phase at pH 5.5 using liquid test meal measured up to 30 mins relative to control; details: time min <=30
Summary of the method: as §2

Homo sapiens = organism: Homo sapiens; experiment: Inhibition of human pancreatic carboxylesterase at 20:1 molar excess compound concentration preincubated for 30 mins at 25 degreeC relative to control
Summary of the method: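 hCEH (1 mg/mL in 10 mM MES pH 6.5, 150 mM NaCl) pre-incubated 30 min at 25 °C with inhibitor from DMSO stock at various molar excesses, no substrate. Residual activity by pH-stat on tributyrin emulsion at 37 °C in 1 mM Tris-HCl pH 8.0, 100 mM NaCl, 5 mM CaCl2, 1 mM NaTDC. Relative to DMSO-only control; at least triplicate.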

[14] = biological target: T1, Pancreatic triacylglycerol lipase (Sus scrofa); experiment: Inhibition of porcine pancreatic lipase assessed as lipolysis level at 4.1 mg/ml under duodenal phase at pH 6.5 using liquid test meal measured at 45 mins (reference value: 58 +/- 3.1 %); design: scale not given: the % may be the effect or the level left

| Compound | inhibition [1] [%] | Activity (Rattus norvegicus [2]) [%] | Activity [3] [%] | Tmax (Rattus norvegicus [4]) [h] | T1/2 [5] [min] | XI50 [6] [molar excess] | inhibition [7] [%] | Activity [8] [%] | Activity [9] [%] | Activity [10] [%] | inhibition [11] [%] | Activity [12] [%] | inhibition [13] [%] | inhibition (Homo sapiens) [%] | Activity [14] [%] |
| --- | --- | --- | --- | --- | --- | --- | --- | --- | --- | --- | --- | --- | --- | --- | --- |
| CCCCCCCCCCC[C@@H](C[C@@H]1OC(=O)[C@H]1CCCCCC)OC(=O)[C@@H](CC(C)C)NC=O | 100 | -70.9 | 0 | 6 | 0.59 | 5.6 |  |  |  |  |  |  |  |  |  |
| O=c1oc(OCCOCc2ccccc2)nn1-c1cccc(Oc2ccccc2)c1 |  | -24 |  | 5 | 1.68 | 0.5 | 97.2 | 55.3 | 3.1 | 94.9 | 5.6 | 2.8 | 100 | 71.5 | 48.1 |
